Data from ChEMBL document CHEMBL3244084, “A study of the mechanism of halothane-induced liver necrosis. Role of covalent binding of halothane metabolites to liver proteins in the rat” (J Med Chem, 1977).
Activity calls are given as the source filed them. No cut-off for these calls is given here.

Assays:
Rattus norvegicus [1] = test: Anesthetic activity in Sprague-Dawley rat assessed as duration of anesthesia at 4.6 mmol/kg, ip; assay type: functional, organism-based; details: tested as the 14C-labelled form
Outline: (§1)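 Male Sprague-Dawley rats, 100-120 g, fasted overnight before dosing, fed afterwards. Single ip dose of [1-14C]halothane in olive oil (diluted with unlabeled halothane; 50 µCi 14C/kg). Duration of anesthesia recorded in normal and phenobarbital-pretreated rats. Pretreatment was phenobarbital sodium 80 mg/kg ip in water for 3 days, with use on day 4. Six rats per group.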

Rattus norvegicus [2] = test: Toxicity in Sprague-Dawley rat assessed as serum glutamic pyruvic transaminase level in blood at 4.6 mmol/kg, ip measured after 0.5 to 24 hrs (reference value: 14 +/- 2 IU/L); assay type: organism-based; details: in vivo
Rattus norvegicus [3] = test: Drug uptake in Sprague-Dawley rat assessed as radioactivity in lipid fraction at 4.6 to 23 mmol/kg, ip measured at 1 to 6 hrs by scintillation counting; assay type: ADME, organism-based; details: in vivo
Outline: (§2)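 Male Sprague-Dawley rats, 100-120 g, fasted overnight. [1-14C]Halothane in olive oil (50 µCi/kg) given ip at 4.6, 11.5 or 23.0 mmol/kg. Rats killed at 0.5-24 h. Lipid fraction isolated from 1 g liver by the Folch method; DNA fraction by the Irving-Veazey method; proteins handled as for binding. Radioactivity counted by liquid scintillation. Means of six rats.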

Rattus norvegicus [4] = test: Drug uptake in Sprague-Dawley rat assessed as radioactivity in lipid fraction at 4.6 to 23 mmol/kg, ip measured at 6 to 8 hrs by scintillation counting; assay type: ADME, organism-based; details: in vivo; outline: as §2
Rattus norvegicus [5] = test: Toxicity in Sprague-Dawley rat assessed as serum glutamic pyruvic transaminase level in blood at 23 mmol/kg, ip measured after 0.5 to 24 hrs (reference value: 14 +/- 2 IU/L); assay type: organism-based; details: in vivo
Rattus norvegicus [6] = test: Toxicity in phenobarbital pretreated Sprague-Dawley rat assessed as liver necrosis at 4.6 mmol/kg, ip measured after 0.5 to 24 hrs; assay type: organism-based; details: in vivo
Outline: (§3)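 Normal or phenobarbital-pretreated male Sprague-Dawley rats dosed ip with [14C]halothane in olive oil; controls received the vehicle. Rats killed by cervical dislocation 0.5-24 h after dosing. Liver slices fixed in 10% buffered formalin (pH 7.0) and paraffin-embedded. 6-µm sections stained with H&E and read by light microscopy. Necrosis graded on a 0-4+ scale. Six rats per time point.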

Rattus norvegicus [7] = test: Toxicity in Sprague-Dawley rat assessed as liver necrosis at 23 mmol/kg, ip measured after 4 to 24 hrs; assay type: organism-based; details: in vivo; outline: as §3
Rattus norvegicus [8] = test: Toxicity in Sprague-Dawley rat assessed as mortality at 23 mmol/kg, ip measured up to 24 hrs; assay type: organism-based; details: in vivo
Outline: (§4)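 Male Sprague-Dawley rats, 100-120 g, fasted overnight before dosing and fed afterwards. Some received phenobarbital sodium 80 mg/kg ip in water for 3 days and were used on day 4. [1-14C]halothane in olive oil, 50 µCi/kg, was given ip. Mortality was recorded over the sacrifice schedule of 0.5-24 h, with six rats per time point. Vehicle controls received olive oil.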

Rattus norvegicus [9] = test: Toxicity in phenobarbital pretreated Sprague-Dawley rat assessed as serum glutamic pyruvic transaminase level in blood at 11.5 mmol/kg, ip measured after 0.5 to 24 hrs (reference value: 15 +/- 2 IU/L); assay type: organism-based; details: in vivo
Rattus norvegicus [10] = test: Drug uptake in Sprague-Dawley rat assessed as radioactivity in liver protein at 4.6 to 23 mmol/kg, ip measured up to 24 hrs by scintillation counting; assay type: ADME, organism-based; details: in vivo; outline: as §2
Rattus norvegicus [11] = test: Drug uptake in Sprague-Dawley rat assessed as radioactivity in DNA fraction at 4.6 to 23 mmol/kg, ip measured up to 24 hrs by scintillation counting; assay type: ADME, organism-based; details: in vivo; outline: as §2
Rattus norvegicus [12] = test: Toxicity in phenobarbital pretreated Sprague-Dawley rat assessed as liver necrosis at 23 mmol/kg, ip measured after 24 hrs; assay type: organism-based; details: in vivo
Rattus norvegicus [13] = test: Toxicity in phenobarbital pretreated Sprague-Dawley rat assessed as liver necrosis at 11.5 mmol/kg, ip measured after 24 hrs; assay type: organism-based; details: in vivo
Rattus norvegicus [14] = test: Toxicity in Sprague-Dawley rat assessed as liver necrosis at 4.6 mmol/kg, ip measured after 0.5 to 24 hrs; assay type: organism-based; details: in vivo; outline: as §3
Rattus norvegicus [15] = test: Toxicity in phenobarbital pretreated Sprague-Dawley rat assessed as multiple, discrete foci of liver parenchymal cell necrosis at 11.5 mmol/kg, ip measured after 0.5 to 24 hrs by histopathological/light microscopy analysis (reference value: 0%); assay type: organism-based; details: in vivo; outline: as §3
Rattus norvegicus [16] = test: Toxicity in phenobarbital pretreated Sprague-Dawley rat assessed as mortality at 23 mmol/kg, ip measured up to 24 hrs; assay type: organism-based; details: in vivo; outline: as §4
Rattus norvegicus [17] = test: Toxicity in phenobarbital pretreated Sprague-Dawley rat assessed as multiple, discrete foci of liver parenchymal cell necrosis at 23 mmol/kg, ip measured after 0.5 to 24 hrs by histopathological/light microscopy analysis (reference value: 0%); assay type: organism-based; details: in vivo; outline: as §3
Rattus norvegicus [18] = test: Toxicity in Sprague-Dawley rat assessed as liver necrosis at 11.5 mmol/kg, ip measured after 0.5 to 24 hrs by histopathological/light microscopy analysis (reference value: 0%); assay type: organism-based; details: in vivo; outline: as §3
Rattus norvegicus [19] = test: Toxicity in Sprague-Dawley rat assessed as liver necrosis at 4.6 mmol/kg, ip measured after 0.5 to 24 hrs by histopathological/light microscopy analysis (reference value: 0%); assay type: organism-based; details: in vivo; outline: as §3
Rattus norvegicus [20] = test: Toxicity in Sprague-Dawley rat assessed as mortality at 11.5 mmol/kg, ip measured up to 24 hrs; assay type: organism-based; details: in vivo; outline: as §4
Rattus norvegicus [21] = test: Toxicity in phenobarbital pretreated Sprague-Dawley rat assessed as liver necrosis at 4.6 mmol/kg, ip measured after 0.5 to 24 hrs by histopathological/light microscopy analysis (reference value: 0%); assay type: organism-based; details: in vivo; outline: as §3
Rattus norvegicus [22] = test: Toxicity in Sprague-Dawley rat assessed as mortality at 4.6 mmol/kg, ip measured up to 24 hrs; assay type: organism-based; details: in vivo; outline: as §4
Rattus norvegicus [23] = test: Anesthetic activity in Sprague-Dawley rat assessed as duration of anesthesia at 11.5 mmol/kg, ip; assay type: functional; outline: as §1
Rattus norvegicus [24] = test: Toxicity in Sprague-Dawley rat assessed as liver necrosis at 11.5 mmol/kg, ip measured after 4 to 24 hrs; assay type: organism-based; details: in vivo; outline: as §3
Rattus norvegicus [25] = test: Toxicity in phenobarbital pretreated Sprague-Dawley rat assessed as mortality at 4.6 mmol/kg, ip measured up to 24 hrs; assay type: organism-based; details: in vivo; outline: as §4
Rattus norvegicus [26] = test: Toxicity in phenobarbital pretreated Sprague-Dawley rat assessed as mortality at 11.5 mmol/kg, ip measured up to 24 hrs; assay type: organism-based; details: in vivo; outline: as §4
Liver [27] = test: Protein binding in phenobarbital pretreated Sprague-Dawley rat liver protein at 4.6 to 23 mmol/kg, ip measured per mg of protein up to 24 hrs by scintillation counting; assay type: ADME, organism-based; details: in vivo
Outline: (§5)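 Male Sprague-Dawley rats, normal or phenobarbital-pretreated (80 mg/kg ip, 3 days), received ip [1-14C]halothane in olive oil (50 µCi/kg). Liver homogenized 1 g/3 ml water at 0 °C. Protein precipitate washed ten times with hot (60 °C) methanol-ether 3:1, then digested in 1 N NaOH and counted. Protein measured by Lowry against BSA. Result expressed as nmol halothane equivalents per mg protein. Blank from [14C]halothane added to control homogenate was subtracted. Six rats.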

Rattus norvegicus [28] = test: Toxicity in Sprague-Dawley rat assessed as serum glutamic pyruvic transaminase level in blood at 11.5 mmol/kg, ip measured after 0.5 to 24 hrs (reference value: 14 +/- 2 IU/L); assay type: organism-based; details: in vivo
Rattus norvegicus [29] = test: Toxicity in phenobarbital pretreated Sprague-Dawley rat assessed as serum glutamic pyruvic transaminase level in blood at 23 mmol/kg, ip measured after 0.5 to 24 hrs (reference value: 15 +/- 2 IU/L); assay type: organism-based; details: in vivo
Rattus norvegicus [30] = test: Toxicity in phenobarbital pretreated Sprague-Dawley rat assessed as serum glutamic pyruvic transaminase level in blood at 4.6 mmol/kg, ip measured after 0.5 to 24 hrs (reference value: 15 +/- 2 IU/L); assay type: organism-based; details: in vivo
Liver [31] = test: Protein binding in Sprague-Dawley rat liver protein at 4.6 to 23 mmol/kg, ip measured per mg of protein up to 24 hrs by scintillation counting; assay type: ADME, organism-based; details: in vivo; outline: as §5
Rattus norvegicus [32] = test: Toxicity in Sprague-Dawley rat assessed as liver necrosis at 23 mmol/kg, ip measured after 0.5 to 24 hrs by histopathological/light microscopy analysis (reference value: 0%); assay type: organism-based; details: in vivo; outline: as §3
Rattus norvegicus [33] = test: Anesthetic activity in Sprague-Dawley rat assessed as duration of anesthesia at 23 mmol/kg, ip; assay type: functional; outline: as §1

Structure (SMILES): FC(F)(F)C(Cl)Br (stereo not drawn)
- Activity (Rattus norvegicus [1]): inactive

Structure (SMILES): F[14C](F)(F)C(Cl)Br (stereo not drawn)
- Activity (Rattus norvegicus [2]): 16 IU/L
- Drug uptake (Rattus norvegicus [3]): Active
- Drug uptake (Rattus norvegicus [4]): Not Active
- Activity (Rattus norvegicus [5]): 18 IU/L
- Activity (Rattus norvegicus [6]): Non-toxic
- Activity (Rattus norvegicus [7]): Non-toxic
- Activity (Rattus norvegicus [8]): Non-toxic
- Activity (Rattus norvegicus [9]): 37 IU/L
- Drug uptake (Rattus norvegicus [10]): Active
- Drug uptake (Rattus norvegicus [11]): Not Active
- Activity (Rattus norvegicus [12]): Toxic
- Activity (Rattus norvegicus [13]): Toxic
- Activity (Rattus norvegicus [14]): Non-toxic
- Activity (Rattus norvegicus [15]): < 6%
- Activity (Rattus norvegicus [16]): Non-toxic
- Activity (Rattus norvegicus [17]): 6%
- Activity (Rattus norvegicus [18]): 0%
- Activity (Rattus norvegicus [19]): 0%
- Activity (Rattus norvegicus [20]): Non-toxic
- Activity (Rattus norvegicus [21]): 0%
- Activity (Rattus norvegicus [22]): Non-toxic
- Time (Rattus norvegicus [23]): 1.92 h
- Activity (Rattus norvegicus [24]): Non-toxic
- Activity (Rattus norvegicus [25]): Non-toxic
- Activity (Rattus norvegicus [26]): Non-toxic
- PB (Liver [27]): > 2 nmol/mg
- Activity (Rattus norvegicus [28]): 18 IU/L
- Activity (Rattus norvegicus [29]): 58 IU/L
- Activity (Rattus norvegicus [30]): 19 IU/L
- PB (Liver [31]): 0.8 nmol/mg
- Activity (Rattus norvegicus [32]): 0%
- Time (Rattus norvegicus [33]): 3.75 h
